The subject of assay [1] is L1210. Put plainly: Inhibitory concentration required to decrease the growth rate of L1210 cells to one-half of the control rate. Type of assay: functional, cell-based. The conditions noted are these: Mus musculus. In short, it runs like this:
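L1210 cells in Fischer's medium with 10% heat-inactivated horse serum, counted at 0, 24, 48, 72 and 96 h across selected compound concentrations. Growth rate is the semilog slope as percent of control. IC50 is the concentration that halves the growth rate; '>' values give the highest concentration tested.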

Assay [2] relates to Human betaherpesvirus 5. Put plainly: Antiviral activity in Human Cytomegalovirus Viral infection was evaluated by ELISA method. The format is functional, organism-based. In short, it runs like this:
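MRC-5 cells held overnight at 37 °C, then infected with Towne HCMV at moi 0.002 PFU/cell. After 1 h adsorption, up to 10 drug concentrations added in triplicate. Fixed with 95% EtOH after 6.5 days. Blocked, then mouse anti-HCMV monoclonal (1:400, 1 h) and peroxidase anti-mouse (1:1000, 2 h). Read at 450/570 nm, background subtracted; IC50 by log-linear regression.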

In assay [3] the test system is L1210. Put plainly: In vitro cytotoxicity against growth rate of L1210 cell at 100 micro M was evaluated. The format is functional, Mus musculus. The method, boiled down: (§1)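 L1210 murine leukemia cells in Fischer's medium with 10% heat-inactivated horse serum (56 °C, 30 min), exposed to 100 μM compound. Cells counted at 0, 24, 48, 72 and 96 h. Growth rate taken as the slope of semilog cell number versus time, expressed as percent of untreated control.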

For assay [4], the system named is Human betaherpesvirus 5. In words: Antiviral activity against Human Cytomegalovirus (HCMV) replication in a plaque reduction assay. The format is functional, organism-based. In short, it runs like this: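 Towne strain HCMV (plaque-purified P0) on HFF monolayers in MEM(E) with 10% FBS. Inoculum ca. 100 PFU per 0.2 mL; compounds dissolved in the overlay medium; plaques counted after staining. IC50 from linear regression of percent inhibition against log concentration. Ganciclovir as positive control; two or more experiments averaged.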
On the technique in general: Plaques are areas of infected cells; plaque reduction assays count them against a control.

A further assay deals with Human alphaherpesvirus 1. In words: Antiviral activity against HSV-1 replication was evaluated by ELISA. The format is functional, organism-based. The method, boiled down:
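HSV-1 strain S-148 ELISA following Prichard and Shipman. Drug concentrations applied to infected cultures; percent inhibition regressed linearly against log concentration and IC50 read from the regression line. Acyclovir as positive control. Most assays averaged over two or more experiments, but HSV-1 ELISAs were run once.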
(In an ELISA, binding on a coated surface is turned into a signal by an enzyme label.)

For another assay, the system named is HFF. Put plainly: Cytotoxicity against HFF cells, estimated by visual scoring of cells not affected by virus infection in the plaque reduction assay. The format is functional, cell-based. The settings on record: Homo sapiens. The method, boiled down: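 Uninfected areas of HFF monolayers in the HCMV plaque-reduction assay examined at 35-fold magnification. Drug-induced cytopathology scored 0–4 on the day plaques were stained and counted.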

Assay [5] concerns KB. Put plainly: Cytotoxic activity tested against exponentially growing KB cells, determined by staining method. Type of assay: functional, cell-based. The conditions noted are these: Homo sapiens. In short, it runs like this:
(§2)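 KB cells (human oral epidermoid carcinoma) kept in MEM(H) with 10% calf serum and tested while exponentially growing. Toxicity measured by a previously described staining method. IC50 from linear regression of percent inhibition against log drug concentration; two or more experiments averaged.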

The test system of assay [6] is L1210. In words: Percent control against growth rate of L1210 cell at 100 micro M was evaluated. The format is functional, Mus musculus. The method, boiled down:
as §1

The subject of assay [7] is KB. In words: Cytotoxic activity against exponentially growing KB cells was determined by a staining method. The conditions noted are these: Homo sapiens. Type of assay: functional, cell-based. The method, boiled down: as §2

On to `NC(=S)c1cn(COCc2ccccc2)c2ncnc(N)c12`, for which the IC50 with L1210 [1] is 100 µM; in the assay on Human betaherpesvirus 5 [2], 1.8 µM; in the assay on Human betaherpesvirus 5 [4], 2.6 µM; with Human alphaherpesvirus 1 it was 10 µM; with HFF it was > 100 µM; with KB [5] it was > 100 µM. Also, the Control in the assay with L1210 [3] amounted to 52%.

In the assay with L1210 [3], `COCCOCn1cc(C#N)c2c(N)ncnc21` yielded a Control of 88%. Also, the half-inhibitory concentration (IC50) is 90 µM in the assay with Human betaherpesvirus 5 [4], > 100 µM in the assay on Human alphaherpesvirus 1, > 100 µM in the assay on HFF and > 100 µM in the assay on KB [5].

As for `CCOCn1cc(C(=N)S)c2c(N)ncnc21`, the IC50 with Human betaherpesvirus 5 [2] was 7 µM; in the assay on Human betaherpesvirus 5 [4], 2.7 µM; with Human alphaherpesvirus 1, 40 µM; in the assay on HFF, 66 µM; with KB [5], 68 µM. This molecule yielded a Control in the assay on L1210 [3] of 111%.

Consider `CCOCn1cc(C(N)=O)c2c(N)ncnc21`, for which the Control in the assay on L1210 [6] stood at 91%. The half-maximal inhibitory concentration (IC50) in the assay on Human betaherpesvirus 5 [4], in the assay on Human alphaherpesvirus 1, in the assay on HFF and in the assay on KB [5] was > 100 µM each time.

In the assay on L1210 [3], `N#Cc1cn(COCc2ccccc2)c2ncnc(N)c12` yielded a Control of 83%. The IC50 in the assay with Human betaherpesvirus 5 [4], with Human alphaherpesvirus 1, in the assay on HFF and in the assay with KB [5] was > 100 µM throughout.

Turning to `Cc1cccc(Cn2cc(C#N)c3c(N)ncnc32)c1`, the IC50 in the assay on KB [7], in the assay on Human betaherpesvirus 5 [4], in the assay with Human alphaherpesvirus 1 and in the assay with HFF was > 100 µM each time.

Consider `NC(=O)c1cn(COCc2ccccc2)c2ncnc(N)c12`, for which the 50% inhibitory concentration (IC50) in the assay on L1210 [1] was 70 µM; with Human betaherpesvirus 5 [4], > 100 µM; in the assay on Human alphaherpesvirus 1 it was > 100 µM; in the assay on HFF, > 100 µM; in the assay with KB [5] it was > 100 µM. In the assay on L1210 [3], this molecule yielded a Control of 0%.

In the case of `COCCOCn1cc(C(N)=S)c2c(N)ncnc21`, the IC50 in the assay with Human betaherpesvirus 5 [2] was 1.9 µM; with Human betaherpesvirus 5 [4], 1 µM; in the assay with Human alphaherpesvirus 1, 85 µM; with HFF it was > 100 µM; in the assay on KB [5], 183 µM. The molecule also registered a Control with L1210 [3] of 88%.

As for `COCCOCn1cc(C(N)=O)c2c(N)ncnc21`, the Control with L1210 [3] was determined as 92%. The IC50 in the assay with Human betaherpesvirus 5 [4], in the assay on Human alphaherpesvirus 1, in the assay with HFF and in the assay on KB [5] was > 100 µM each time.

In the case of `CCOCn1cc(C#N)c2c(N)ncnc21`, the Control in the assay on L1210 [3] amounted to 76%. The IC50 in the assay with Human betaherpesvirus 5 [4], in the assay with Human alphaherpesvirus 1, in the assay on HFF and with KB [5] was > 100 µM in each case.

One may read the IC50 as the concentration needed to halve the response being measured.

The values are drawn from ChEMBL document CHEMBL1129491, “Synthesis of non-nucleoside analogs of toyocamycin, sangivamycin, and ++thiosangivamycin: influence of various 7-substituents on antiviral activity” (J Med Chem, 1996).
